The results in this text go back to ChEMBL document CHEMBL5344414, “Maleimide constrained BAD BH3 domain peptides as BCL-xL Inhibitors: A versatile approach to rapidly identify sites compatible with peptide constraining” (Bioorg Med Chem Lett, 2023).

The experiment concerns the target BCL2L1/BAD (Homo sapiens, UniProt Q07817). In words: Inhibition of BAD/His-SUMO tagged BCL-XL (1 to 209 residues; missing 27 to 82 residues) (unknown origin) overexpressed in Escherichia coli BL21 protein-protein interaction by fluorescence anisotropy competition assay. In outline:
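Final conditions: 200 nM BCL-xL, 50 nM tracer, 20 mM Tris, 150 mM NaCl, pH 7.6, 20 °C, with peptide titrated. Tracer Kd for BCL-xL was determined beforehand by direct titration (6 nM-125 μM protein).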

SMILES strings stand for the structures. Where a SMILES comes first, the peptide text is derived from it. Where only a bound is given, the exact number is not on record here.

BCL2L1/BAD, sequence (Q92934 whole entry, the tested form may be a part): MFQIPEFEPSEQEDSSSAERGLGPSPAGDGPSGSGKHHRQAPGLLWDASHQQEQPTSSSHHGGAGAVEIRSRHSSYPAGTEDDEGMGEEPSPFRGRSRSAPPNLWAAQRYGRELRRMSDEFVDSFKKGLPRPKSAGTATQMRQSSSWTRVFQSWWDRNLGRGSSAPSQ
BCL2L1/BAD, sequence (Q07817 whole entry, the tested form may be a part): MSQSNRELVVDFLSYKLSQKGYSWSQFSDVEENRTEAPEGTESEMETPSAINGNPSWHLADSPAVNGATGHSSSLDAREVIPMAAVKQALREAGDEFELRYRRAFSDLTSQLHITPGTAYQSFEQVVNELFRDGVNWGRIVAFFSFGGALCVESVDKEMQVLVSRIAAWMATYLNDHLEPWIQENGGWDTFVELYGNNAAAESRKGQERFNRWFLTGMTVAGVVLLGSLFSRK

One may read the IC50 as the concentration at which inhibition is half-maximal. Regarding `CSCC[C@H](NC(=O)[C@@H]1CS2=S(C[C@H](NC(=O)CNC(=O)[C@H](Cc3ccc(O)cc3)NC(=O)[C@H](CCCNC(=N)N)NC(C)=O)C(=O)N[C@@H](CCC(=O)O)C(=O)N[C@@H](CC(C)C)C(=O)N[C@@H](CCCNC(=N)N)C(=O)N1)C(=O)NC2=O)C(=O)N[C@@H](CO)C(=O)N[C@@H](CC(=O)O)C(=O)N[C@@H](CCC(=O)O)C(=O)N[C@@H](Cc1ccccc1)C(=O)N[C@H](C(=O)N[C@@H](CC(=O)O)C(=O)N[C@@H](CO)C(=O)N[C@@H](Cc1ccccc1)C(=O)N[C@@H](CCCCN)C(=O)N[C@@H](CCCCN)C(N)=O)C(C)C` (stereo partly specified), the IC50 is more than 50 µM.
The result for `CSCC[C@H](NC(=O)[C@H](CCCNC(=N)N)NC(=O)[C@H](CCCNC(=N)N)NC(=O)[C@H](CC(C)C)NC(=O)[C@H](CCC(=O)O)NC(=O)[C@H](CCCNC(=N)N)NC(=O)CNC(=O)[C@H](Cc1ccc(O)cc1)NC(=O)[C@H](CCCNC(=N)N)NC(C)=O)C(=O)N[C@@H](CO)C(=O)N[C@H]1CS2=S(C[C@@H](C(=O)N[C@@H](CO)C(=O)N[C@@H](Cc3ccccc3)C(=O)N[C@@H](CCCCN)C(=O)N[C@@H](CCCCN)C(N)=O)NC(=O)[C@H](C(C)C)NC(=O)[C@H](Cc3ccccc3)NC(=O)[C@H](CCC(=O)O)NC1=O)C(=O)NC2=O` (stereo partly specified) reads more than 50 µM; that for `CSCC[C@H](NC(=O)[C@H](CCCNC(=N)N)NC(=O)[C@H](CCCNC(=N)N)NC(=O)[C@H](CC(C)C)NC(=O)[C@@H]1CS2=S(C[C@H](NC(C)=O)C(=O)N[C@@H](Cc3ccc(O)cc3)C(=O)NCC(=O)N[C@@H](CCCNC(=N)N)C(=O)N1)C(=O)NC2=O)C(=O)N[C@@H](CO)C(=O)N[C@@H](CC(=O)O)C(=O)N[C@@H](CCC(=O)O)C(=O)N[C@@H](Cc1ccccc1)C(=O)N[C@H](C(=O)N[C@@H](CC(=O)O)C(=O)N[C@@H](CO)C(=O)N[C@@H](Cc1ccccc1)C(=O)N[C@@H](CCCCN)C(=O)N[C@@H](CCCCN)C(N)=O)C(C)C` (stereo partly specified), 5.5 µM; that for `CSCC[C@H](NC(=O)[C@H](CCCNC(=N)N)NC(=O)[C@@H]1CS2=S(C[C@H](NC(=O)[C@H](Cc3ccc(O)cc3)NC(=O)[C@H](CCCNC(=N)N)NC(C)=O)C(=O)N[C@@H](CCCNC(=N)N)C(=O)N[C@@H](CCC(=O)O)C(=O)N[C@@H](CC(C)C)C(=O)N1)C(=O)NC2=O)C(=O)N[C@@H](CO)C(=O)N[C@@H](CC(=O)O)C(=O)N[C@@H](CCC(=O)O)C(=O)N[C@@H](Cc1ccccc1)C(=O)N[C@H](C(=O)N[C@@H](CC(=O)O)C(=O)N[C@@H](CO)C(=O)N[C@@H](Cc1ccccc1)C(=O)N[C@@H](CCCCN)C(=O)N[C@@H](CCCCN)C(N)=O)C(C)C` (stereo partly specified), more than 50 µM.
The result for `CSCC[C@@H]1NC(=O)[C@H](CCCNC(=N)N)NC(=O)[C@@H](NC(=O)[C@H](CC(C)C)NC(=O)[C@H](CCC(=O)O)NC(=O)[C@H](CCCNC(=N)N)NC(=O)CNC(=O)[C@H](Cc2ccc(O)cc2)NC(=O)[C@H](CCCNC(=N)N)NC(C)=O)CS2=S(C[C@@H](C(=O)N[C@@H](CCC(=O)O)C(=O)N[C@@H](Cc3ccccc3)C(=O)N[C@H](C(=O)N[C@@H](CC(=O)O)C(=O)N[C@@H](CO)C(=O)N[C@@H](Cc3ccccc3)C(=O)N[C@@H](CCCCN)C(=O)N[C@@H](CCCCN)C(N)=O)C(C)C)NC(=O)[C@H](CO)NC1=O)C(=O)NC2=O` (stereo partly specified) reads more than 50 µM.
The result for `CSCC[C@H](NC(=O)[C@H](CCCNC(=N)N)NC(=O)[C@H](CCCNC(=N)N)NC(=O)[C@H](CC(C)C)NC(=O)[C@H](CCC(=O)O)NC(=O)[C@H](CCCNC(=N)N)NC(=O)CNC(=O)[C@H](Cc1ccc(O)cc1)NC(=O)[C@H](CCCNC(=N)N)NC(C)=O)C(=O)N[C@H]1CS2=S(C[C@@H](C(=O)N[C@@H](CC(=O)O)C(=O)N[C@@H](CO)C(=O)N[C@@H](Cc3ccccc3)C(=O)N[C@@H](CCCCN)C(=O)N[C@@H](CCCCN)C(N)=O)NC(=O)[C@H](Cc3ccccc3)NC(=O)[C@H](CCC(=O)O)NC(=O)[C@H](CC(=O)O)NC1=O)C(=O)NC2=O` (stereo partly specified) reads more than 50 µM.
Take `CSCC[C@H](NC(=O)[C@H](CCCNC(=N)N)NC(=O)[C@H](CCCNC(=N)N)NC(=O)[C@H](CC(C)C)NC(=O)[C@H](CCC(=O)O)NC(=O)[C@H](CCCNC(=N)N)NC(=O)CNC(=O)[C@H](Cc1ccc(O)cc1)NC(=O)[C@H](CCCNC(=N)N)NC(C)=O)C(=O)N[C@@H](CO)C(=O)N[C@@H](CC(=O)O)C(=O)N[C@H]1CS2=S(C[C@@H](C(=O)N[C@@H](Cc3ccccc3)C(=O)N[C@@H](CCCCN)C(=O)N[C@@H](CCCCN)C(N)=O)NC(=O)[C@H](CC(=O)O)NC(=O)[C@H](C(C)C)NC(=O)[C@H](Cc3ccccc3)NC1=O)C(=O)NC2=O` (stereo partly specified): the IC50 is more than 50 µM.
The result for `CSCC[C@H](NC(=O)[C@H](CCCNC(=N)N)NC(=O)[C@H](CCCNC(=N)N)NC(=O)[C@H](CC(C)C)NC(=O)[C@H](CS)NC(=O)[C@H](CCCNC(=N)N)NC(=O)CNC(=O)[C@H](Cc1ccc(O)cc1)NC(=O)[C@H](CS)NC(C)=O)C(=O)N[C@@H](CO)C(=O)N[C@@H](CC(=O)O)C(=O)N[C@@H](CCC(=O)O)C(=O)N[C@@H](Cc1ccccc1)C(=O)N[C@H](C(=O)N[C@@H](CC(=O)O)C(=O)N[C@@H](CO)C(=O)N[C@@H](Cc1ccccc1)C(=O)N[C@@H](CCCCN)C(=O)N[C@@H](CCCCN)C(N)=O)C(C)C` (Ac-CYGRCLRRMSDEFVDSFKK-NH2) reads 5.1 µM.
`CSCC[C@H](NC(=O)[C@H](CCCNC(=N)N)NC(=O)[C@H](CS)NC(=O)[C@H](CC(C)C)NC(=O)[C@H](CCC(=O)O)NC(=O)[C@H](CCCNC(=N)N)NC(=O)[C@H](CS)NC(=O)[C@H](Cc1ccc(O)cc1)NC(=O)[C@H](CCCNC(=N)N)NC(C)=O)C(=O)N[C@@H](CO)C(=O)N[C@@H](CC(=O)O)C(=O)N[C@@H](CCC(=O)O)C(=O)N[C@@H](Cc1ccccc1)C(=O)N[C@H](C(=O)N[C@@H](CC(=O)O)C(=O)N[C@@H](CO)C(=O)N[C@@H](Cc1ccccc1)C(=O)N[C@@H](CCCCN)C(=O)N[C@@H](CCCCN)C(N)=O)C(C)C` (Ac-RYCRELCRMSDEFVDSFKK-NH2) came in with an IC50 of 11.8 µM.
The result for `CSCC[C@H](NC(=O)[C@H](CS)NC(=O)[C@H](CCCNC(=N)N)NC(=O)[C@H](CC(C)C)NC(=O)[C@H](CCC(=O)O)NC(=O)[C@H](CS)NC(=O)CNC(=O)[C@H](Cc1ccc(O)cc1)NC(=O)[C@H](CCCNC(=N)N)NC(C)=O)C(=O)N[C@@H](CO)C(=O)N[C@@H](CC(=O)O)C(=O)N[C@@H](CCC(=O)O)C(=O)N[C@@H](Cc1ccccc1)C(=O)N[C@H](C(=O)N[C@@H](CC(=O)O)C(=O)N[C@@H](CO)C(=O)N[C@@H](Cc1ccccc1)C(=O)N[C@@H](CCCCN)C(=O)N[C@@H](CCCCN)C(N)=O)C(C)C` (Ac-RYGCELRCMSDEFVDSFKK-NH2) reads 6.8 µM.
Consider `CSCC[C@H](NC(=O)[C@H](CCCNC(=N)N)NC(=O)[C@H](CS)NC(=O)[C@H](CC(C)C)NC(=O)[C@H](CCC(=O)O)NC(=O)[C@H](CCCNC(=N)N)NC(=O)CNC(=O)[C@H](Cc1ccc(O)cc1)NC(=O)[C@H](CCCNC(=N)N)NC(C)=O)C(=O)N[C@@H](CO)C(=O)N[C@@H](CS)C(=O)N[C@@H](CCC(=O)O)C(=O)N[C@@H](Cc1ccccc1)C(=O)N[C@H](C(=O)N[C@@H](CC(=O)O)C(=O)N[C@@H](CO)C(=O)N[C@@H](Cc1ccccc1)C(=O)N[C@@H](CCCCN)C(=O)N[C@@H](CCCCN)C(N)=O)C(C)C` (Ac-RYGRELCRMSCEFVDSFKK-NH2), for which the IC50 is more than 50 µM.
